# DENV2 CPE = inhibitors of DENV2 cytopathic effect, primary screen, cell-based, plate reader, single concentration | CPE inhibition, % at 9.99 µM | 350,000 tested, 1.7% active | DENV2-infected cells, cytopathic effect rescue; in the data active = CPE inhibition above about 20%, passing the limit was not always enough; inconclusive = no clear call, values can overlap the other calls; tested in BHK-21 cells;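 note: 0% = median of neutral control wells and 100% = median of positive control wells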
# E-sel inducer = E-selectin induction in HUVECs, primary screen, imaging, HUVEC, immunofluorescence imaging, single point | normalized: neutral wells 0, TNF-alpha wells 100 | activation, % at 7.58 µM | P16581 | 260,000 tested, 0.37% active;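 active = mean E-selectin-positive cell signal at least 10% of the positive control, reached in at least 60% of replicates, without over 20% cell loss; inconclusive = no rule given, readout overlaps actives, possibly toxicity-flagged; inactive = the rest, including those meeting only one limit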
#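 material = human umbilical vein endothelial cells (HUVEC), E-selectin induction | quantity = 3,000 cells/well | medium = EGM-2 growth medium on 0.1% gelatin-coated wells | technique = immunofluorescence imaging | read-out basis = % PE-positive cells | control set = TNF-alpha positive control, DMSO neutral control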
# SIRT5 block = SIRT5 desuccinylase inhibitors, primary screen, biochemical, fluorescence imaging, single point, set 5; Purified SirT5, succinyl-peptide AMC, trypsin-coupled fluorescence; inhibition, % at 15 µM; AID 652115, 2013; 330,000 tested, 1.1% active; in the data active = inhibition above about 15%; inconclusive = no clear call, values can overlap the other calls
# Target sequence (Q9NXA8 whole entry, looked up): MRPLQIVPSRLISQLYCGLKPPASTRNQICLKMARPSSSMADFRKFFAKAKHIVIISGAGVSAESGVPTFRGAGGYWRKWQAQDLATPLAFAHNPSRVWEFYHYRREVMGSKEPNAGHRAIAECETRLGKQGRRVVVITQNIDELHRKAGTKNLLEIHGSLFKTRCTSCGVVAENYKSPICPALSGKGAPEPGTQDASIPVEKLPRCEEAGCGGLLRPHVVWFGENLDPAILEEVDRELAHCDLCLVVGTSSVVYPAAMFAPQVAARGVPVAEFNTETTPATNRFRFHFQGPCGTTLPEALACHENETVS
# Numbers without * were called inactive; ? = inconclusive; nt = not tested or not shown; ! = repeats disagree. Hits are enriched below; roughly 2.9% of the tested compounds scored in any of these assays.
SMILES,DENV2 CPE,E-sel inducer,SIRT5 block
CC(C)NC(=O)Nc1ccc2c(c1)C(=O)N([C@H](C)CO)C[C@H](C)[C@@H](CN(C)C(=O)Cc1ccccc1)OCCCC[C@@H](C)O2,-2,0,9
O=C(OC(C(=O)NCc1ccco1)C(OC(=O)c1ccccc1)C(=O)NCc1ccco1)c1ccccc1 (configuration not stated),9,0,0
COc1ccc(S(=O)(=O)N[C@@H]2CC[C@@H](CCn3cc(-c4ccccc4F)nn3)O[C@H]2CO)cc1,-8,0,-5
CCN(CC(=O)Nc1c(F)cccc1F)C(=O)CSCc1c(C)noc1C,-4,-2,0
O=C(NCCNC(=O)Nc1ccc(Cl)cc1)Nc1ccc(Cl)cc1,-8,1,-1
COc1ccc2c3c(n(C)c2c1)[C@@H](CO)N(C(=O)Nc1cccc(F)c1)CC31CCN(C)CC1,?,0,nt
C=CCn1c(=O)c2ccccc2n2nnc(C(=O)OCC)c12,-6,0,0
Cc1ccc(-c2cnc3c(c2)C(=O)N([C@H](C)CO)C[C@H](C)[C@@H](CN(C)Cc2ccccc2F)O3)cc1,1,0,13*!
CC(C)(C)[C@H]1C=C(C(=O)N2CCCCCCC2)O[C@@H](OCc2ccc(CO)cc2)C1,29*,nt,3
COCC(=O)N1CCC2(CC1)CN(C(=O)NC1CCCC1)[C@@H](CO)c1c2c2ccc(OC)cc2n1C,20,21,3
CN(C)CCNc1ccc(CO)c2oc3ccc(O)cc3c(=O)c12,0,1,-1
O=C(C[C@H]1C[C@H]2c3cc(NC(=O)Nc4ccccc4F)ccc3O[C@H]2[C@@H](CO)O1)NCc1ccncc1,0,0,16*
COc1ccc(S(=O)(=O)N2CCC3(CC2)CN(C(=O)CN(C)C)[C@H](CO)c2c3c3ccc(OC)cc3n2C)cc1,14,-1,-4
CCOC(=O)c1c(C)n(-c2ccc(C)cc2)c2ccc(OCC(O)CN3CCN(C)CC3)cc12 (configuration not stated),-2,nt,-2
CC1=C(C(=O)N2CCOCC2)CC(CC(=O)NCC2CCCCC2)C(=O)N1CCC1=CCCCC1 (configuration not stated),-12,1,23*
O=C(Nc1ccccc1)C1=C[C@H](c2ccc(C(F)(F)F)cc2)C[C@H](OCc2ccc(CO)cc2)O1,-11,0,-3
CCC1CCCCN1CCCNC(=O)Cn1c(=O)c2cccn2c2ccccc21 (configuration not stated),-4,nt,-2
Cc1noc(C)c1NC(=O)N(C)C[C@H]1OCCCC[C@@H](C)Oc2ccc(NS(=O)(=O)c3c(C)noc3C)cc2C(=O)N([C@H](C)CO)C[C@@H]1C,-4,0,28*
C[C@@H]1CN([C@@H](C)CO)S(=O)(=O)c2ccc(C#CCC3CCCC3)cc2O[C@H]1CN(C)Cc1cccc(C(=O)O)c1,4,nt,17*
C[C@@H]1CCCCO[C@@H](CN(C)C(=O)C2CCCCC2)[C@H](C)CN([C@@H](C)CO)C(=O)c2cc(NC(=O)Nc3cccc4ccccc34)ccc2O1,14,0,2
C[C@H]1CN([C@@H](C)CO)C(=O)Cc2cc(NS(C)(=O)=O)ccc2O[C@@H]1CN(C)Cc1ccc(C(=O)Nc2ccccc2N)cc1,-11,-7,4
O=C(Cc1ccccc1)Nc1ccnn1C1CCN(Cc2ccc(CO)o2)CC1,-4,2,1
COc1ccc(S(=O)(=O)Nc2ccc3c(c2)CC(=O)N([C@@H](C)CO)C[C@@H](C)[C@@H](CN(C)CC2CC2)O3)cc1,-8,0,-1
COc1cccc(NC(=O)CN(C)C(=O)Cc2ccc3c(c2)OCCO3)c1,42*,4,1
O=S(=O)(c1cccc2nsnc12)N1CCN(C/C=C\c2ccccc2)CC1,nt,nt,-20
SMILES,DENV2 CPE,E-sel inducer,SIRT5 block
Cc1nc2ccccn2c1C(=O)/C=C/c1cccc([N+](=O)[O-])c1,nt,0,-3
CC(C)NC(=O)Nc1ccc2c(c1)C(=O)N([C@H](C)CO)C[C@H](C)[C@H](CN(C)C(=O)Cc1ccccc1)OCCCC[C@H](C)O2,-2,1,19*
O=C(N/N=C/c1cccnc1)c1ccccc1OCc1cccc(Br)c1,-3,nt,-3
COc1cc(C(=S)N2CCCCC2)ccc1OCC(=O)Nc1ccc(F)cc1,98*,0,-3
Cc1ccc(S(=O)(=O)N(C)C[C@H]2Oc3cc(C4=CCCC4)ccc3S(=O)(=O)N([C@H](C)CO)C[C@H]2C)cc1,nt,0,4
Cc1cccc(NC(=O)c2cc(C)nc3ccccc23)c1,0,61*,-1
Cc1cccc(S(=O)(=O)N(C)C[C@@H]2OCc3cnnn3CCCC(=O)N([C@H](C)CO)C[C@H]2C)c1,-7,0,-5
O=C(C1=C[C@@H](C2CCCCC2)C[C@@H](OCc2ccc(CO)cc2)O1)N1CCOCC1,2,1,0
C[C@H]1CN([C@@H](C)CO)C(=O)c2cc(C#CCC3CCCC3)cnc2O[C@@H]1CN(C)C(=O)c1cnccn1,-9,-2,-1
COc1ccccc1N(CC(=O)NC1CCCCC1)C(=O)CCC(=O)Nc1nccs1,13,0,-3
CO[C@@H]1CN(C)C(=O)c2cc(NC(=O)c3nc4ccccc4s3)ccc2OC[C@@H](C)N(Cc2ccncc2)C[C@H]1C,7,0,6
Cc1cc(N2C(=O)C(O)=C(C(=O)c3cc4ccccc4o3)C2c2ccc(Br)cc2)no1 (configuration not stated),0,nt,25*
COCCN1C(=O)CN(S(C)(=O)=O)CC1(C)C(=O)NCc1ccccc1 (configuration not stated),5,0,2
C[C@@H]1CN([C@@H](C)CO)C(=O)c2cc(NC(=O)Nc3ccc(F)cc3)ccc2O[C@@H](C)CCCCO[C@H]1CN(C)C(=O)c1ccccc1,-7,0,2
COc1ccc(S(=O)(=O)N2CCOCC2)cc1NC(=O)CSc1nnc(C2CC2)n1C1CC1,-1,0,-3
CC(=O)Nc1ccc(N2C(=O)CSC2c2ccc([N+](=O)[O-])cc2)cc1 (configuration not stated),-4,0,27*
C[C@H](CO)N1C[C@H](C)[C@H](CN(C)C(=O)Nc2cccc(F)c2)OCc2cn(nn2)CCCC1=O,-1,0,2
O=C(O)CCCC(=O)NCc1c(Cl)cccc1Sc1ccc(Cl)cc1,13,nt,4
O=C(NC[C@H]1N[C@H](CO)[C@@H]1c1ccc(C2=CCCCC2)cc1)c1ccc(F)cc1,44*,0,1
CCOc1ccc(Cc2c(C)[nH]c3ccc(C(=O)O)cc3c2=S)cc1,-4,0,29*
CCn1c(C)nc2cc(N)ccc21,nt,1,2
O=C(Nc1ccc(F)cc1)c1ccccc1,1,nt,-3
O=C(NCc1ccccc1)c1nc(S(=O)(=O)Cc2ccccc2)ncc1Cl,7,0,-1
Cc1noc(C)c1NC(=O)N(C)C[C@@H]1OCCCC[C@H](C)Oc2ccc(NS(=O)(=O)c3ccc(Cl)cc3)cc2C(=O)N([C@H](C)CO)C[C@@H]1C,32*,nt,4
Clc1ccccc1OCCCn1ccnc1,18,0,0

# Assay outcomes from PubChem BioAssay.
